Experimental data as given in ChEMBL document CHEMBL1122162, “Carbocyclic analogue of 3-deazaadenosine: a novel antiviral agent using S-adenosylhomocysteine hydrolase as a pharmacological target” (1982).
≈ marks a conversion by molar mass, not a printed value. Calls of active or inactive are those of the source. No cut-off for these calls is given here.

Key:
Mus musculus [1] = organism: Mus musculus; test: In vitro antiviral activity against herpes simplex virus type 1 (strain E-377) grown in mouse fibroblasts cells, clone L-929, expressed as virus ration (VR); format: functional, Fibroblast
Mus musculus [2] = organism: Mus musculus; test: Effect in mouse infected with herpes simplex virus type-1; observed effects diminished with time; format: functional, organism-based
Mus musculus [3] = organism: Mus musculus; test: Effect in mouse infected with vaccinia virus; observed effects seen; format: functional, organism-based
Rattus norvegicus [4] = organism: Rattus norvegicus; test: Inhibition of oncogenic transformation expressed as %control cell number on day 3 in HL-23 virus infected rat kidney cells (NRK 153C17) at 2 uM; format: functional
Outline: (§1)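 Normal rat kidney cells (NRK 153 C1 7) infected with HL-23 virus, a C-type virus isolated from human acute myelogenous leukemia cells, and exposed to compound at 0–4 μM. Cell number determined on day 3 and expressed as % of control.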

Rattus norvegicus [5] = organism: Rattus norvegicus; test: Inhibition of oncogenic transformation expressed as %control cell number on day 3 in HL-23 virus infected rat kidney cells (NRK 153C17) at 4 uM; format: functional; outline: as §1
Rattus norvegicus [6] = organism: Rattus norvegicus; test: Inhibition of oncogenic transformation expressed as %control cell number on day 3 in HL-23 virus infected rat kidney cells (NRK 153C17) at 0.5 uM; format: functional; outline: as §1
Rattus norvegicus [7] = organism: Rattus norvegicus; test: Inhibition of oncogenic transformation expressed as %control cell number on day 3 in HL-23 virus infected rat kidney cells (NRK 153C17) at 1 uM; format: functional; outline: as §1
Rattus norvegicus [8] = organism: Rattus norvegicus; test: Percent inhibition of oncogenic transformation of HL-23 virus infected rat kidney cells (NRK 153C17) at 0.25 uM; format: functional
Outline: (§2)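 NRK 153 C1 7 rat kidney cells infected with HL-23 virus in the presence of compound at 0–4 μM. Foci were stained with Giemsa and counted per dish on day 5. % inhibition was derived from focus counts relative to the untreated dish.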

Rattus norvegicus [9] = organism: Rattus norvegicus; test: Percent inhibition of oncogenic transformation of HL-23 virus infected rat kidney cells (NRK 153C17) at 0.5 uM; format: functional; outline: as §2
Mus musculus [10] = organism: Mus musculus; test: Minimum Inhibitory concentration of the drug required for 50% inhibition of vaccinia virus (strain Lederle chorioallantoic) -induced cytopathogenic effects in infected cell cultures.; format: functional
Rattus norvegicus [11] = organism: Rattus norvegicus; test: Inhibition of oncogenic transformation expressed as number of foci on day 5 in HL-23 virus infected rat kidney cells (NRK 153C17) at 0.5 uM; format: functional; outline: as §2
Rattus norvegicus [12] = organism: Rattus norvegicus; test: Inhibition of oncogenic transformation expressed as %control cell number on day 3 in HL-23 virus infected rat kidney cells (NRK 153C17) at 0.25 uM; format: functional; outline: as §1
Mus musculus [13] = organism: Mus musculus; test: In vitro antiviral activity against vaccinia virus (strain Lederle chorioallantoic) grown in mouse fibroblasts cells, clone L-929, expressed as VR; format: functional, Fibroblast
Rattus norvegicus [14] = organism: Rattus norvegicus; test: Percent inhibition of oncogenic transformation of HL-23 virus infected rat kidney cells (NRK 153C17) at 2 uM; format: functional; outline: as §2
Rattus norvegicus [15] = organism: Rattus norvegicus; test: Inhibition of oncogenic transformation expressed as number of foci on day 5 in HL-23 virus infected rat kidney cells (NRK 153C17) at 2 uM; format: functional; outline: as §2
Mus musculus [16] = organism: Mus musculus; test: In vitro antiviral activity against herpes simplex virus type 1 (strain E-377) grown in mouse fibroblasts cells, clone L-929, expressed as virus rating (VR); format: functional, Fibroblast
Rattus norvegicus [17] = organism: Rattus norvegicus; test: Inhibition of oncogenic transformation expressed as number of foci on day 5 in HL-23 virus infected rat kidney cells (NRK 153C17) at 0.25 uM; format: functional; outline: as §2
Mus musculus [18] = organism: Mus musculus; test: Minimum Inhibitory concentration of the drug required for 50% inhibition of herpes simplex virus type 1 (strain E-377) -induced cytopathogenic effects in infected cell cultures.; format: functional
Rattus norvegicus [19] = organism: Rattus norvegicus; test: Inhibition of oncogenic transformation expressed as number of foci on day 5 in HL-23 virus infected rat kidney cells (NRK 153C17) at 1 uM; format: functional; outline: as §2
Rattus norvegicus [20] = organism: Rattus norvegicus; test: Inhibition of oncogenic transformation expressed as number of foci on day 5 in HL-23 virus infected rat kidney cells (NRK 153C17) at 4 uM; format: functional; outline: as §2
Rattus norvegicus [21] = organism: Rattus norvegicus; test: Percent inhibition of oncogenic transformation of HL-23 virus infected rat kidney cells (NRK 153C17) at 4 uM; format: functional; outline: as §2
Rattus norvegicus [22] = organism: Rattus norvegicus; test: Percent inhibition of oncogenic transformation of HL-23 virus infected rat kidney cells (NRK 153C17) at 0 uM; format: functional; outline: as §2
Rattus norvegicus [23] = organism: Rattus norvegicus; test: Percent inhibition of oncogenic transformation of HL-23 virus infected rat kidney cells (NRK 153C17) at 1 uM; format: functional; outline: as §2
Rattus norvegicus [24] = organism: Rattus norvegicus; test: Inhibition of oncogenic transformation expressed as number of foci on day 5 in HL-23 virus infected rat kidney cells (NRK 153C17) at 0 uM; format: functional; outline: as §2
Rattus norvegicus [25] = organism: Rattus norvegicus; test: Inhibition of oncogenic transformation was assayed by infecting normal rat kidney cells (NRK 153C17) with HL-23 virus and counting the %control cell number on day 3 at a concentration of 0 uM; format: functional; outline: as §1
Mus musculus [26] = organism: Mus musculus; test: Minimum Inhibitory concentration of the drug required for 50% inhibition vaccinia virus (strain Lederle chorioallantoic)-induced cytopathogenic effects in infected cell cultures.; format: functional
Mus musculus [27] = organism: Mus musculus; test: Effect in mouse infected with herpes simplex virus type-1; observed effects seen; format: functional, organism-based

Nc1nccc2c1ncn2[C@@H]1O[C@H](CO)[C@@H](O)[C@H]1O
Virus rating (Mus musculus [1]): 0.5

Nc1nccc2c1ncn2[C@@H]1C[C@H](CO)[C@@H](O)[C@H]1O [3-DEAZAARISTEROMYCIN A]
Activity (Mus musculus [2]): + to +/-
Activity (Mus musculus [3]): observed effects seen
Control cell number (Rattus norvegicus [4]): 71%
Control cell number (Rattus norvegicus [5]): 53%
Control cell number (Rattus norvegicus [6]): 96%
Control cell number (Rattus norvegicus [7]): 81%
inhibition at 0.25 µM (Rattus norvegicus [8]): 44%
inhibition at 0.5 µM (Rattus norvegicus [9]): 44%
MIC (Mus musculus [10]): 1.9 µg/mL (≈ 7.19 µM)
No. of foci per dish (Rattus norvegicus [11]): 65
Control cell number (Rattus norvegicus [12]): 100%
Virus rating (Mus musculus [13]): 2.8
inhibition at 2 µM (Rattus norvegicus [14]): 92%
No. of foci per dish (Rattus norvegicus [15]): 9
Virus rating (Mus musculus [16]): 1.1
No. of foci per dish (Rattus norvegicus [17]): 64
MIC (Mus musculus [18]): 238 µg/mL (≈ 901 µM)
No. of foci per dish (Rattus norvegicus [19]): 28
No. of foci per dish (Rattus norvegicus [20]): 1
inhibition at 4 µM (Rattus norvegicus [21]): 99%
Inhibition (Rattus norvegicus [22]): 0%
inhibition at 1 µM (Rattus norvegicus [23]): 76%
No. of foci per dish (Rattus norvegicus [24]): 115
Control cell number (Rattus norvegicus [25]): 100%

Nc1ncnc2c1ncn2[C@@H]1O[C@H](CO)[C@@H](O)[C@@H]1O [VIDARABINE]
Activity (Mus musculus [3]): Active
MIC (Mus musculus [26]): 19.2 µg/mL (≈ 71.8 µM)
Virus rating (Mus musculus [13]): 1.2
Virus rating (Mus musculus [16]): 3.2
MIC (Mus musculus [18]): 2.1 µg/mL (≈ 7.86 µM)
Activity (Mus musculus [27]): Active
